# Results from ChEMBL document CHEMBL5724801, “EUbOPEN Chemogenomics Library - Multiplex” (2024).
# Values joined by “and” are separate entries in the source; they are usually repeats but may differ in a detail not shown here. Identical values can stand only once.
# Tested on: Fibroblast
# Experiment: Multiplex assay against human fibroblast
# Assay type: toxicity, cell-based
# Conditions: 12 h, 1 µM, compound concentration 1 uM
# Procedure, shortened: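 On a CQ1 microscope at 37°C and 5% CO2, live cells were imaged after compound addition. They had been stained at seeding with Hoechst33342, BioTracker Green Microtubule Cytoskeleton Dye, MitoTracker Red and Annexin V Alexa Fluor 680. CellPathfinder machine-learning gating assigned cells to Hoechst high-intensity objects or normal cells, normal cells to healthy, pyknosed or fragmented nuclei, and pyknosed cells to mitotic or apoptotic. Tubulin, mitochondrial-mass and membrane-permeability phenotypes are per cents of healthy-nucleus cells.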
SMILES,Population Apoptotic (%),Population Fragmented Nuclei (%),Population Healthy Nuclei (%),Population Hoechst High Intensity Objects (%),Population Membrane Permeable-Phenotype (%),Population Mitochondria Different-Phenotype (%),Population Mitotic Cells (%),Population Normal (%),Population Pyknosed Nuclei (%),Population Tubulin-Different-Phenotype (%)
COc1cc(Nc2ncc3c(n2)-c2ccc(Cl)cc2C(c2c(F)cccc2OC)=NC3)ccc1C(=O)O [ALISERTIB],39% and 42%,11% and 18%,66% and 47%,1% and 8%,2% and 7%,4% and 7%,60% and 57%,98% and 91%,21% and 33%,23% and 41%
"C[C@H](C[C@H](N)C(=O)O)C(=O)O [2S,4R-4-METHYLGLUTAMATE]",17.14% and 40%,10.46% and 7.78%,66.67% and 77.25%,0%,1.96% and 3.1%,8.82% and 6.98%,82.86% and 60%,100%,22.88% and 14.97%,9.8% and 13.95%

# Same assay, conditions: 12 h, 1 µM, compound concentration 1 uM
row,SMILES,Total Cell Count
1,"C[C@H](C[C@H](N)C(=O)O)C(=O)O [2S,4R-4-METHYLGLUTAMATE]",153 and 167

# Same assay, conditions: 12 h, 10 µM, compound concentration 10 uM
SMILES,Population Apoptotic (%),Population Fragmented Nuclei (%),Population Healthy Nuclei (%),Population Hoechst High Intensity Objects (%),Population Membrane Permeable-Phenotype (%),Population Mitochondria Different-Phenotype (%),Population Mitotic Cells (%),Population Normal (%),Population Pyknosed Nuclei (%),Population Tubulin-Different-Phenotype (%)
COc1cc(Nc2ncc3c(n2)-c2ccc(Cl)cc2C(c2c(F)cccc2OC)=NC3)ccc1C(=O)O [ALISERTIB],56% and 48%,28% and 35%,47% and 30%,13% and 8%,1% and 4%,22% and 16%,43% and 51%,86% and 91%,24% and 33%,69% and 64%
"C[C@H](C[C@H](N)C(=O)O)C(=O)O [2S,4R-4-METHYLGLUTAMATE]",12.5% and 8.57%,12.57% and 5.6%,64.57% and 79.31%,0%,–,11.5% and 11.96%,87.5% and 91.43%,100%,22.86% and 15.09%,17.7% and 19.02%

# Same assay, conditions: 12 h, 10 µM, compound concentration 10 uM
row,SMILES,Total Cell Count
1,COc1cc(Nc2ncc3c(n2)-c2ccc(Cl)cc2C(c2c(F)cccc2OC)=NC3)ccc1C(=O)O [ALISERTIB],209 and 89
2,"C[C@H](C[C@H](N)C(=O)O)C(=O)O [2S,4R-4-METHYLGLUTAMATE]",175 and 232

# Same assay, conditions: 24 h, 1 µM, compound concentration 1 uM
SMILES,Population Apoptotic (%),Population Fragmented Nuclei (%),Population Healthy Nuclei (%),Population Hoechst High Intensity Objects (%),Population Membrane Permeable-Phenotype (%),Population Mitochondria Different-Phenotype (%),Population Mitotic Cells (%),Population Normal (%),Population Pyknosed Nuclei (%),Population Tubulin-Different-Phenotype (%)
COc1cc(Nc2ncc3c(n2)-c2ccc(Cl)cc2C(c2c(F)cccc2OC)=NC3)ccc1C(=O)O [ALISERTIB],36% and 48%,12% and 26%,69% and 47%,2% and 4%,2% and 4%,6%,63% and 51%,97% and 95%,18% and 26%,28% and 47%
"C[C@H](C[C@H](N)C(=O)O)C(=O)O [2S,4R-4-METHYLGLUTAMATE]",–,9.47% and 7.6%,73.16% and 83.04%,0%,3.6% and 1.41%,2.16% and 9.86%,90.91% and 68.75%,100%,17.37% and 9.36%,12.95% and 10.56%

# Same assay, conditions: 24 h, 1 µM, compound concentration 1 uM
row,SMILES,Total Cell Count
1,COc1cc(Nc2ncc3c(n2)-c2ccc(Cl)cc2C(c2c(F)cccc2OC)=NC3)ccc1C(=O)O [ALISERTIB],123
2,"C[C@H](C[C@H](N)C(=O)O)C(=O)O [2S,4R-4-METHYLGLUTAMATE]",190 and 171

# Same assay, conditions: 24 h, 10 µM, compound concentration 10 uM
SMILES,Population Apoptotic (%),Population Fragmented Nuclei (%),Population Healthy Nuclei (%),Population Hoechst High Intensity Objects (%),Population Membrane Permeable-Phenotype (%),Population Mitochondria Different-Phenotype (%),Population Mitotic Cells (%),Population Normal (%),Population Pyknosed Nuclei (%),Population Tubulin-Different-Phenotype (%)
COc1cc(Nc2ncc3c(n2)-c2ccc(Cl)cc2C(c2c(F)cccc2OC)=NC3)ccc1C(=O)O [ALISERTIB],64% and 56%,29% and 45%,44% and 36%,13% and 5%,1% and 0%,24% and 9%,35% and 43%,86% and 94%,25% and 18%,68% and 71%
"C[C@H](C[C@H](N)C(=O)O)C(=O)O [2S,4R-4-METHYLGLUTAMATE]",19.35% and 15.79%,10.38% and 3.95%,72.68% and 87.72%,0%,6.02% and 0%,6.02% and 4.5%,80.65% and 84.21%,100%,16.94% and 8.33%,18.05% and 14.5%

# Same assay, conditions: 24 h, 10 µM, compound concentration 10 uM
row,SMILES,Total Cell Count
1,COc1cc(Nc2ncc3c(n2)-c2ccc(Cl)cc2C(c2c(F)cccc2OC)=NC3)ccc1C(=O)O [ALISERTIB],191 and 93
2,"C[C@H](C[C@H](N)C(=O)O)C(=O)O [2S,4R-4-METHYLGLUTAMATE]",183 and 228

# Same assay, conditions: 48 h, 1 µM, compound concentration 1 uM
SMILES,Population Apoptotic (%),Population Fragmented Nuclei (%),Population Healthy Nuclei (%),Population Hoechst High Intensity Objects (%),Population Membrane Permeable-Phenotype (%),Population Mitochondria Different-Phenotype (%),Population Mitotic Cells (%),Population Normal (%),Population Pyknosed Nuclei (%),Population Tubulin-Different-Phenotype (%)
COc1cc(Nc2ncc3c(n2)-c2ccc(Cl)cc2C(c2c(F)cccc2OC)=NC3)ccc1C(=O)O [ALISERTIB],57% and 38%,15% and 33%,65% and 42%,5%,4% and 7%,5%,42% and 61%,94%,19% and 24%,32% and 54%
"C[C@H](C[C@H](N)C(=O)O)C(=O)O [2S,4R-4-METHYLGLUTAMATE]",16.67% and 37.5%,6.91% and 10.23%,84.79% and 85.23%,0%,1.63% and 1.33%,–,83.33% and 62.5%,100%,8.29% and 4.55%,10.33% and 18%

# Same assay, conditions: 48 h, 1 µM, compound concentration 1 uM
row,SMILES,Total Cell Count
1,COc1cc(Nc2ncc3c(n2)-c2ccc(Cl)cc2C(c2c(F)cccc2OC)=NC3)ccc1C(=O)O [ALISERTIB],115
2,"C[C@H](C[C@H](N)C(=O)O)C(=O)O [2S,4R-4-METHYLGLUTAMATE]",217 and 176

# Same assay, conditions: 48 h, 10 µM, compound concentration 10 uM
SMILES,Population Apoptotic (%),Population Fragmented Nuclei (%),Population Healthy Nuclei (%),Population Hoechst High Intensity Objects (%),Population Membrane Permeable-Phenotype (%),Population Mitochondria Different-Phenotype (%),Population Mitotic Cells (%),Population Normal (%),Population Pyknosed Nuclei (%),Population Tubulin-Different-Phenotype (%)
COc1cc(Nc2ncc3c(n2)-c2ccc(Cl)cc2C(c2c(F)cccc2OC)=NC3)ccc1C(=O)O [ALISERTIB],84% and 66%,38% and 37%,35% and 51%,23% and 8%,5% and 2%,37% and 15%,15% and 33%,76% and 91%,26% and 11%,80% and 65%
"C[C@H](C[C@H](N)C(=O)O)C(=O)O [2S,4R-4-METHYLGLUTAMATE]",28.57% and 21.43%,9.04% and 3.43%,83.51% and 90.56%,0%,0% and 2.37%,–,71.43% and 78.57%,100%,7.45% and 6.01%,10.83% and 15.64%

# Same assay, conditions: 48 h, 10 µM, compound concentration 10 uM
row,SMILES,Total Cell Count
1,COc1cc(Nc2ncc3c(n2)-c2ccc(Cl)cc2C(c2c(F)cccc2OC)=NC3)ccc1C(=O)O [ALISERTIB],188 and 85
2,"C[C@H](C[C@H](N)C(=O)O)C(=O)O [2S,4R-4-METHYLGLUTAMATE]",188 and 233
